One data set has as its target Rhodesain (Trypanosoma brucei rhodesiense, UniProt Q95PM0). Kind of data set: Inhibition of Trypanosoma brucei rhodesiense rhodesain expressed in Pichia pastoris using Cbz-Phe-Arg-AMC as substrate after 15 to 30 mins by fluorescence spectrophotometric analysis.
Data set [1] concerns the target T1, Procathepsin L (Homo sapiens, UniProt P07711). As to the kind of experiment: Inhibition of human cathepsin L.
Target sequence in this assay (P07711 whole entry): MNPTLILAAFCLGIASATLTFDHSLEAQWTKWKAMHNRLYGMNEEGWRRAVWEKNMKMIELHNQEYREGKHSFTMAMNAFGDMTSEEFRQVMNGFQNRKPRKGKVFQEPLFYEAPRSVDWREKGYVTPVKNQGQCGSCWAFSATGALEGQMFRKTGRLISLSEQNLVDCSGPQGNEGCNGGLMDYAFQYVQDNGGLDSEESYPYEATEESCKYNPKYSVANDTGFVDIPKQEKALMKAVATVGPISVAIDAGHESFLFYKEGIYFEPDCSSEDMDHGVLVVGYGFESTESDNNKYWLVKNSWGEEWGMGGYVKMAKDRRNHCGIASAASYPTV
Data set [2] deals with T2, Cathepsin B (Homo sapiens, UniProt P07858). As to the kind of experiment: Inhibition of human cathepsin B.
The next data set deals with Cruzipain (Trypanosoma cruzi, UniProt P25779). As to the kind of experiment: Inhibition of Trypanosoma cruzi cruzain.
The target in data set [3] is T1, Procathepsin L. As to the kind of experiment: Reversible inhibition of human cathepsin L assessed as enzyme activity recovery at 0.1 to 5 times IC50 preincubated for 5 mins followed by substrate addition measured up to 1500 sec by dilution assay.
Target sequence in this assay (P07711 114-333 limits assumed): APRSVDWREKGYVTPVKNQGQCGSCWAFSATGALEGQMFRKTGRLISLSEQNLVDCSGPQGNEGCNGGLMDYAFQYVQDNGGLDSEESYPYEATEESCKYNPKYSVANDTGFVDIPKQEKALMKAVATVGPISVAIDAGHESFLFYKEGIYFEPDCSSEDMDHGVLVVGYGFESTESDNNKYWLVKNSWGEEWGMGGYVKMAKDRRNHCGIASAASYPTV
For data set [4], the system named is Trypanosoma brucei brucei. As to the kind of experiment: Antitrypanosomal activity against Trypanosoma brucei brucei expressing BS449 after 48 hrs by ATPlite-luciferase reporter gene assay. It counts as functional.
Data set [5] relates to Trypanosoma brucei brucei. As to the kind of experiment: Antitrypanosomal activity against Trypanosoma brucei brucei expressing BS449 after 24 hrs by ATPlite-luciferase reporter gene assay. It counts as functional.
Data set [6] in a line: Stability of the compound in HMI-9 medium after 24 hrs. The data set is classed as physicochemical.
Data set [7] relates to Trypanosoma brucei brucei. As to the kind of experiment: Antitrypanosomal activity against Trypanosoma brucei brucei expressing BS449 after 72 hrs by ATPlite-luciferase reporter gene assay. The data set is classed as functional.
Data set [8] concerns the target T2, Cathepsin B. Kind of data set: Reversible inhibition of human cathepsin B assessed as enzyme activity recovery at 0.1 to 5 times IC50 preincubated for 5 mins followed by substrate addition measured up to 1500 sec by dilution assay.
For data set [9], the target named is Rhodesain (Trypanosoma brucei rhodesiense) (UniProt Q95PM0). Kind of data set: Reversible inhibition of Trypanosoma brucei rhodesiense rhodesain assessed as enzyme activity recovery preincubated for 5 mins followed by substrate addition measured after 30 mins by dialysis assay relative to control. Also noted: scale not given: the % may be the effect or the level left.

The target is the same in data set [10]. As to the kind of experiment: Reversible inhibition of Trypanosoma brucei rhodesiense rhodesain assessed as enzyme activity recovery preincubated for 5 mins followed by substrate addition measured after 120 mins by dialysis assay relative to control. Also on record: scale not given: the % may be the effect or the level left.
Data set [11] has the same target. As to the kind of experiment: Reversible inhibition of Trypanosoma brucei rhodesiense rhodesain assessed as enzyme activity recovery preincubated for 5 mins followed by substrate addition measured after 90 mins by dialysis assay relative to control. Also on record: scale not given: the % may be the effect or the level left.
Data set [12] has the same target. As to the kind of experiment: Reversible inhibition of Trypanosoma brucei rhodesiense rhodesain assessed as enzyme activity recovery preincubated for 5 mins followed by substrate addition measured after 60 mins by dialysis assay relative to control. Also on record: scale not given: the % may be the effect or the level left.
For data set [13] the target is unchanged. As to the kind of experiment: Binding affinity to Trypanosoma brucei rhodesiense 15N-labeled rhodesain expressed in Pichia pastoris at 1:1 molar ratio of protein:inhibitor incubated for 15 mins by 1H[…]TROSY-HSQC spectra analysis. In a few lines: (§1)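 15N-labelled rhodesain was mixed with inhibitor at 1:1 mol/mol, incubated 15 min, and a 1H–15N TROSY-HSQC spectrum was recorded. Inhibitor in DMSO-d6 was then added to reach a 1:3 protein/inhibitor ratio, incubated a further 7 min, and the spectrum was re-recorded.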

For data set [14] the target is unchanged. As to the kind of experiment: Binding affinity to Trypanosoma brucei rhodesiense 15N-labeled rhodesain expressed in Pichia pastoris at 1:3 molar ratio of protein:inhibitor incubated for 22 mins by 1H[…]TROSY-HSQC spectra analysis. In a few lines:
as §1

This is an account of results in ChEMBL document CHEMBL3864177, “Dipeptidyl Nitroalkenes as Potent Reversible Inhibitors of Cysteine Proteases Rhodesain and Cruzain” (ACS Med Chem Lett, 2016).

Each structure is given as a SMILES string. Activity calls are given as the source filed them. The rule behind the calls is not given here.

Chain of Rhodesain (Trypanosoma brucei rhodesiense) (Q95PM0 1-450): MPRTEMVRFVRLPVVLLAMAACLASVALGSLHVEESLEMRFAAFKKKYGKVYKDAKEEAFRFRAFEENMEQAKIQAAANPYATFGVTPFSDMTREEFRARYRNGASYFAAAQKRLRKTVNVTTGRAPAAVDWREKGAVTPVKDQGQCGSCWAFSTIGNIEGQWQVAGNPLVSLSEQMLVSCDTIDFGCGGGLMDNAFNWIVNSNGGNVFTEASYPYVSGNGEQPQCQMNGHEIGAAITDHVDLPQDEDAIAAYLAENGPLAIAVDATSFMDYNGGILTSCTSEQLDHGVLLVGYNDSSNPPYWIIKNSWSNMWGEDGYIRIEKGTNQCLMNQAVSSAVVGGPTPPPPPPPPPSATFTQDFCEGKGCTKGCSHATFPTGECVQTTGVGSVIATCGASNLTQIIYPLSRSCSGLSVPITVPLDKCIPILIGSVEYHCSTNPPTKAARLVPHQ
Chain of Rhodesain (Q95PM0 whole entry): as the sequence (Q95PM0 1-450) above
Chain of Cruzipain (P25779 whole entry): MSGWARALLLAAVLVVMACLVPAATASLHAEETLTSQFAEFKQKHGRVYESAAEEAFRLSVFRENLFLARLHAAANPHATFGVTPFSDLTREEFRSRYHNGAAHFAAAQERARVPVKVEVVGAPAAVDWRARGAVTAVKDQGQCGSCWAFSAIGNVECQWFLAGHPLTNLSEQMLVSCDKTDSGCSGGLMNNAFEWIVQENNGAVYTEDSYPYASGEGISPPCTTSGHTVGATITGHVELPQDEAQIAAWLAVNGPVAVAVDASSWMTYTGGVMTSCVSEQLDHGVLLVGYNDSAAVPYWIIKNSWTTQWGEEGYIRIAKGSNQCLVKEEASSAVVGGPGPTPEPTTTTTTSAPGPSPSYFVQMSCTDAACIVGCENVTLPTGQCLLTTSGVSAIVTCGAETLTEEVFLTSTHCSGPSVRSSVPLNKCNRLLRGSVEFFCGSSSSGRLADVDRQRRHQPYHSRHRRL

With `C/C(=C\[C@H](C)NC(=O)[C@H](CC(C)C)NC(=O)OCc1ccccc1)[N+](=O)[O-]`, the Ki was found to be 544 nM on Rhodesain, 2020 nM on Procathepsin L [1] and 3200 nM on Cathepsin B [2].

For `O=C(N[C@@H](Cc1ccccc1)C(=O)N[C@H](/C=C/[N+](=O)[O-])Cc1ccccc1)OCc1ccccc1`, the inhibition constant (Ki) at Rhodesain was 29 nM; on Procathepsin L [1], 110 nM; at Cathepsin B [2], 310 nM; at Cruzipain, 130 nM.

For `C[C@@H](/C=C/[N+](=O)[O-])NC(=O)[C@H](Cc1ccccc1)NC(=O)OCc1ccccc1`, the Ki at Rhodesain was 0.49 nM; on Procathepsin L [1], 11 nM; at Cathepsin B [2], 8 nM; on Cruzipain it was 0.44 nM. The “reversible inhibition (enzyme activity recovery)” value (shortened to “reversible inhibition”) at Procathepsin L [3] was “Active”. In addition, the figures for the EC50 in data set [4], in data set [5] and in [7] were 7170 nM, 5640 nM and 10800 nM, respectively. Also, the Stability entry in [6] was “Unstable”.

Regarding `CC(C)C[C@H](NC(=O)OCc1ccccc1)C(=O)N[C@@H](C)/C=C/[N+](=O)[O-]`, the inhibition constant Ki amounted to 30 nM on Rhodesain, 200 nM on Procathepsin L [1], 310 nM at Cathepsin B [2] and 130 nM on Cruzipain. Further, the inhibition result on Cathepsin B [8] was “Active”.

For `CC(C)C[C@H](NC(=O)OCc1ccccc1)C(=O)N[C@H](/C=C/[N+](=O)[O-])Cc1ccccc1`, the Ki at Rhodesain came to 18 nM; at Procathepsin L [1], 49 nM; at Cathepsin B [2], 710 nM; at Cruzipain, 28 nM. The “reversible inhibition” value on Procathepsin L [3] is “Active”.

As to `CN1CCN(C(=O)N[C@@H](Cc2ccccc2)C(=O)N[C@H](/C=C/S(=O)(=O)c2ccccc2)CCc2ccccc2)CC1`, the Activity was 0% in [9], 3% in data set [10], 0% in data set [11] and 2% in [12].

`O=C(N[C@@H](Cc1ccccc1)C(=O)N[C@H](/C=C/[N+](=O)[O-])CCc1ccccc1)OCc1ccccc1`: the inhibition constant (Ki) stood at 4.2 nM on Rhodesain, 19.6 nM at Procathepsin L [1], 34 nM on Cathepsin B [2] and 11 nM on Cruzipain. Further, the concentration giving a half-maximal response (EC50) worked out at 2100 nM in data set [4], 1620 nM in data set [5] and 3450 nM in [7]. For the same compound, the Stability result in data set [6] is listed as “Unstable”.

For `N=C(NCCCCCCNC(=N)NC(=N)Nc1ccc(Cl)cc1)NC(=N)Nc1ccc(Cl)cc1` [CHLORHEXIDINE], the EC50 in data set [4] is 410 nM; in data set [5], 430 nM; in data set [7], 430 nM.

Consider `CC(C)C[C@@H](/C=C/[N+](=O)[O-])NC(=O)[C@H](CC(C)C)NC(=O)OCc1ccccc1`, for which the Ki at Rhodesain is 18.4 nM; on Procathepsin L [1] it was 46 nM; on Cathepsin B [2], 210 nM; on Cruzipain, 25 nM. For the same compound, the “reversible inhibition” value at Procathepsin L [3] is “Active”. In addition, the Activity was 17% in data set [9], 49% in data set [10], 35% in data set [11] and 26% in data set [12]. The inhibition result at Cathepsin B [8] was “Active”.

Regarding `CC(C)C[C@H](NC(=O)OCc1ccccc1)C(=O)N[C@H](/C=C/[N+](=O)[O-])CCc1ccccc1`, the Ki on Rhodesain amounted to 14 nM; on Procathepsin L [1], 27 nM; on Cathepsin B [2], 72 nM; at Cruzipain it was 17 nM. Besides, the Activity in data set [9] was 22%; in data set [10], 110%; in data set [11], 76%; in [12], 46%.

With `CC(C)C[C@@H](/C=C/[N+](=O)[O-])NC(=O)[C@H](Cc1ccccc1)NC(=O)OCc1ccccc1`, the Ki is 6.5 nM on Rhodesain, 30 nM on Procathepsin L [1], 68 nM on Cathepsin B [2] and 16 nM on Cruzipain. Moreover, on Procathepsin L [3], the “reversible inhibition” value was “Active”. The outcome in data set [13] and in data set [14] was Active. The Activity is 16% in data set [9], 47% in data set [10], 29% in data set [11] and 24% in data set [12]. Further, the EC50 in [4] is 1310 nM; in data set [5] it was 990 nM; in [7], 2060 nM. Besides, the Stability entry in data set [6] is on record as “Unstable”.

With `C/C(=C\[C@H](C)NC(=O)[C@H](Cc1ccccc1)NC(=O)OCc1ccccc1)[N+](=O)[O-]`, the values for the Ki on Rhodesain, at Procathepsin L [1] and on Cathepsin B [2] were 50 nM, 280 nM and 6300 nM, respectively.
